Measured values from ChEMBL document CHEMBL1833805, “Histone deacetylase inhibitors from Burkholderia thailandensis” (2011).
The source made the active and inactive calls.

Columns and labels:
Type in all cases: functional, organism-based
OVCAR-5 = assay: Antitumor activity against human OVCAR5 cells implanted intraperitoneally in mouse assessed as inhibition of tumor cell growth at 1.6 to 2.4 mg/kg, ip administered on day 1 to 4 measured on day 5 by hollow fiber assay
In short: (§1)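 Human tumour cell lines from a standard 12-line panel encapsulated in polyvinylidene fluoride hollow fibres (500,000 Da exclusion), implanted intraperitoneally or subcutaneously in mice; drug given IP at 2.4 and 1.6 mg/kg/dose on days 1–4; fibres retrieved and viable cell mass determined day 5; T/C versus vehicle-only injected controls.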

UACC-62 = assay: Antitumor activity against human UACC62 cells implanted intraperitoneally in mouse assessed as inhibition of tumor cell growth at 1.6 to 2.4 mg/kg, ip administered on day 1 to 4 measured on day 5 by hollow fiber assay; in short: as §1
MDA-MB-231 = assay: Antitumor activity against human MDA-MB-231 cells implanted intraperitoneally in mouse assessed as inhibition of tumor cell growth at 1.6 to 2.4 mg/kg, ip administered on day 1 to 4 measured on day 5 by hollow fiber assay; in short: as §1
COLO 205 = assay: Antitumor activity against human COLO205 cells implanted intraperitoneally in mouse assessed as inhibition of tumor cell growth at 1.6 to 2.4 mg/kg, ip administered on day 1 to 4 measured on day 5 by hollow fiber assay; in short: as §1
MDA-MB-435 = assay: Antitumor activity against human MDA-MB-435 cells implanted intraperitoneally in mouse assessed as inhibition of tumor cell growth at 1.6 to 2.4 mg/kg, ip administered on day 1 to 4 measured on day 5 by hollow fiber assay; in short: as §1
SF-295 = assay: Antitumor activity against human SF295 cells implanted intraperitoneally in mouse assessed as inhibition of tumor cell growth at 1.6 to 2.4 mg/kg, ip administered on day 1 to 4 measured on day 5 by hollow fiber assay; in short: as §1
U-251 = assay: Antitumor activity against human U251 cells implanted intraperitoneally in mouse assessed as inhibition of tumor cell growth at 1.6 to 2.4 mg/kg, ip administered on day 1 to 4 measured on day 5 by hollow fiber assay; in short: as §1
LOX IMVI = assay: Antitumor activity against human LOXIMVI cells implanted intraperitoneally in mouse assessed as inhibition of tumor cell growth at 1.6 to 2.4 mg/kg, ip administered on day 1 to 4 measured on day 5 by hollow fiber assay; in short: as §1
NCI-H23 = assay: Antitumor activity against human NCI-H23 cells implanted intraperitoneally in mouse assessed as inhibition of tumor cell growth at 1.6 to 2.4 mg/kg, ip administered on day 1 to 4 measured on day 5 by hollow fiber assay; in short: as §1
NCI-H522 = assay: Antitumor activity against human NCI-H522 cells implanted intraperitoneally in mouse assessed as inhibition of tumor cell growth at 1.6 to 2.4 mg/kg, ip administered on day 1 to 4 measured on day 5 by hollow fiber assay; in short: as §1
SW-620 = assay: Antitumor activity against human SW620 cells implanted intraperitoneally in mouse assessed as inhibition of tumor cell growth at 1.6 to 2.4 mg/kg, ip administered on day 1 to 4 measured on day 5 by hollow fiber assay; in short: as §1
Homo sapiens = assay: Antitumor activity against human OVRAC3 cells implanted intraperitoneally in mouse assessed as inhibition of tumor cell growth at 1.6 to 2.4 mg/kg, ip administered on day 1 to 4 measured on day 5 by hollow fiber assay; in short: as §1

Measured: TGI

C/C=C1\NC(=O)[C@H]2CSSCC/C=C/[C@H](CC(=O)N[C@H](C(C)C)C(=O)N2)OC(=O)[C@H](C(C)C)NC1=O
active: OVCAR-5 | UACC-62 | MDA-MB-231 | COLO 205 | MDA-MB-435 | SF-295 | U-251 | LOX IMVI | NCI-H23 | NCI-H522 | SW-620 | Homo sapiens
